This passage reports Tm and folding enthalpy results from the array DNA melting data of Ke et al. (doi:10.1101/2024.01.08.574731).

The nature of data set [1]: melting temperature; fluorescence melt of hairpins on a sequencing array, two-state fit, raised by 9.35 °C to match UV melts. The following applies: sodium 0.088 M. A digest of the protocol: (§1)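 Two-state fits, bootstrapped, provided melting temperature and folding enthalpy from Cy3 fluorescence normalised to pre-quench Cy3 and to control constructs. Library hairpins with annealed Cy3 and quencher oligos were imaged on a sequenced MiSeq flow cell in 50 mM Na-HEPES pH 8.0, 25 mM NaCl, at 2.5 °C intervals up to 60 °C. Four replicates were combined with inverse-variance weighting. A 9.35 °C upward shift was applied to fitted temperatures to match UV melts.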

Data set [2] in a line: folding enthalpy; higher = less favourable; fluorescence melt of hairpins on a sequencing array, two-state fit. The conditions noted are these: sodium 0.088 M. The gist of the method: as §1

Turning to GTCCATGGAAACATGGGC (.(((((....))))).), the Tm in data set [1] was 54 °C. For the same sequence, in data set [2], the folding enthalpy was -42.9 kcal/mol.
The like results for GGGATCGGAAACAATCCC (((((.(....).))))) were, in that order, 40.6 °C and -30.9 kcal/mol.
The like results for GGTTCCGGAAACGGAGTC (..((((....))))..) were, in that order, 34.1 °C and -11.7 kcal/mol.
Take GTAACAGGAAACCGTTAC (((((.(....).))))): the Tm in data set [1] is 37.5 °C. In data set [2], the folding enthalpy is -29.5 kcal/mol.
The like results for GCGGGTGGAAACACCTGC ((.((((....)))).)) were, in that order, 59.1 °C and -37.5 kcal/mol.
The like results for GTCTGGGGAAACCCAAAC ((.((((....)))).)) were, in that order, 31.8 °C and -14.3 kcal/mol.
On the same counts, the results for GAGAGCGAAAGCTTTCTC ((((((....)))..))) are 46.6 °C and -21.4 kcal/mol.
GTGTGATCGAAAGATCAC (((..(((....)))))): the Tm in data set [1] is 66.7 °C. Further, in data set [2], the folding enthalpy was -14 kcal/mol.
The like results for GGTTGGCGAAAGCCGACC (((.(((....))).))) were, in that order, 69.3 °C and -29.3 kcal/mol.
On the same counts, the results for GATTCTGGAAACAGAACC (.(((((....))))).) are 33.6 °C and -17.6 kcal/mol.
The like results for GCCGCAGGAAACTGCGAC (.(((((....))))).) were, in that order, 48.8 °C and -13.1 kcal/mol.
As for GATCTAGTCATAGATC ((((((....)))))), the Tm in data set [1] turned out to be 50 °C. In addition, in data set [2], the folding enthalpy was -38.4 kcal/mol.
On the same counts, the results for GGAGACGAAAGTCGTTCC ((((((....)))..))) are 36.7 °C and -11.8 kcal/mol.
As for GATCTGCCCGCAGATC ((((((....)))))), in data set [1], the Tm is 59.7 °C. Also, in data set [2], the folding enthalpy was -46.4 kcal/mol.
On to CGAAGCGGAAACGCTCG (((.(((....)))))), for which, in data set [1], the Tm amounted to 53.5 °C. Moreover, the folding enthalpy in data set [2] was -22.7 kcal/mol.
Regarding GGTGCCGAAAGGCCTACC ((((((....)))..))), in data set [1], the Tm was determined as 39.6 °C. For the same sequence, the folding enthalpy in data set [2] is -10.7 kcal/mol.
On the same counts, the results for GGTGTATCGAAAGATACC (((..(((....)))))) are 43.3 °C and -14.7 kcal/mol.
On the same counts, the results for GGAGGCCGAAAGGCTTCC (((.(((....))).))) are 64.2 °C and -28.9 kcal/mol.
As to GGTATAGCGAAAGCTACC (((..(((....)))))), the Tm in data set [1] was found to be 39.6 °C. For the same sequence, the folding enthalpy in data set [2] was -15.4 kcal/mol.
On the same counts, the results for GCGGTGACGAAAGTCCGC (((..(((....)))))) are 57.2 °C and -30.8 kcal/mol.
On the same counts, the results for CGTTCGGAAACGAACACG ((((((....)))..))) are 39.1 °C and -11.5 kcal/mol.
Take CGGGCGGAAACGCATCCG ((((((....)))..))): the Tm in data set [1] came out at 44.3 °C. Also, the folding enthalpy in data set [2] is -15.9 kcal/mol.
GAAAAGGGAAACCTTTTC (((((((....))))))): the Tm in data set [1] turned out to be 50.6 °C. The folding enthalpy in data set [2] is -38.8 kcal/mol.
The like results for GCGTGTCCGAAAGGACGC (((..(((....)))))) were, in that order, 50.1 °C and -9.9 kcal/mol.
On to GGACCGCGAAAGCGTTCC (((.(((....))).))), for which, in data set [1], the Tm was determined as 53.1 °C. The folding enthalpy in data set [2] is -20.9 kcal/mol.
On the same counts, the results for GGGACATCGAAAGATCCC (((..(((....)))))) are 36.1 °C and -18.5 kcal/mol.
On the same counts, the results for GGTTTGGGAAACCGAACC ((((.((....)).)))) are 52.3 °C and -34.2 kcal/mol.
The like results for GATGTTGCGAAAGCAATC (((..(((....)))))) were, in that order, 32.7 °C and -10.9 kcal/mol.
With GACCTGCGAAAGCACGTC (((.(((....))).))), in data set [1], the Tm turned out to be 42.8 °C. Further, the folding enthalpy in data set [2] was -25.4 kcal/mol.
The like results for GATCCTACTGAGGATC ((((((....)))))) were, in that order, 50.6 °C and -39.7 kcal/mol.
As for GCCTCTGGAAACGGAGGC (((((.(....).))))), in data set [1], the Tm was 57.5 °C. Also, the folding enthalpy in data set [2] is -40.7 kcal/mol.
The like results for GGTGTTGGAAACAACGCC ((.((((....)))).)) were, in that order, 57.3 °C and -36.1 kcal/mol.
The like results for GAGTCCCGAAAGGGCTC (((.(((....)))))) were, in that order, 59.5 °C and -25.5 kcal/mol.
As for GATCAATGATTGATC ((((((...)))))), the Tm in data set [1] is 40.6 °C. Besides, the folding enthalpy in data set [2] is -29.9 kcal/mol.
For the sequence GCAGCGCGAAAGCCCAGC ((.(.((....)).).)), the Tm in data set [1] turned out to be 28.1 °C. Besides, the folding enthalpy in data set [2] is -10.9 kcal/mol.
On the same counts, the results for GTGTTTACGAAAGTACAC (((..(((....)))))) are 36.7 °C and -25 kcal/mol.
Take GCATGGCGAAAGCTTTGC (((..((....))..))): the Tm in data set [1] came out at 46.7 °C. For the same sequence, in data set [2], the folding enthalpy was -21.4 kcal/mol.
Take GTAGACGAAAGTCCCTAC ((((((....)))..))): the Tm in data set [1] is 19.7 °C. Also, the folding enthalpy in data set [2] is -7.5 kcal/mol.
As to GGCCACGGAAACGTGACC ((.((((....)))).)), the Tm in data set [1] stood at 54.1 °C. In addition, the folding enthalpy in data set [2] was -37.9 kcal/mol.
On to GTCGACGAAAGTCGGGAC ((((((....)))..))), for which the Tm in data set [1] came to 39.1 °C. Further, the folding enthalpy in data set [2] was -10.5 kcal/mol.
On the same counts, the results for GGTGAGCGAAAGCTTACC (((.(((....))).))) are 59.3 °C and -26.7 kcal/mol.
As to GTAACACGAAAGTGCTAC (((.(((....))).))), the Tm in data set [1] stood at 43.7 °C. In addition, in data set [2], the folding enthalpy is -28.4 kcal/mol.
For GGAACCTCGAAAGAGTCC (((..(((....)))))), in data set [1], the Tm was determined as 27 °C. For the same sequence, the folding enthalpy in data set [2] was -11.3 kcal/mol.
GGAGACGAAAGTCTGTCC ((((((....)))..))): in data set [1], the Tm was found to be 34.5 °C. In addition, the folding enthalpy in data set [2] was -11.2 kcal/mol.
For GGGGCTGGAAACAGCTCC ((.((((....)))).)), the Tm in data set [1] came out at 57.7 °C. Also, in data set [2], the folding enthalpy is -28.5 kcal/mol.
On the same counts, the results for GTAATTCGAAAGAAATAC (((.(((....))).))) are 33 °C and -16.9 kcal/mol.
On the same counts, the results for GCGTTTCTACGC ((((....)))) are 53.8 °C and -23.3 kcal/mol.
On the same counts, the results for CGCCCCGGAAACGGCGCG (((.(((....))).))) are 52.1 °C and -36.5 kcal/mol.
For the sequence GCTGTGCGAAAGCTAAGC (((..((....))..))), the Tm in data set [1] turned out to be 53.1 °C. The folding enthalpy in data set [2] is -21.4 kcal/mol.
For GCCTCGCGAAAGCCGGGC (((..((....))..))), the Tm in data set [1] came out at 55.8 °C. In addition, the folding enthalpy in data set [2] is -22.5 kcal/mol.
The like results for GGGGCCGAAAGGCGGCCC ((((((....)))..))) were, in that order, 68.2 °C and -15.1 kcal/mol.
On the same counts, the results for GATCTGGAAGCAGATC ((((((....)))))) are 50.8 °C and -37.8 kcal/mol.
On the same counts, the results for GTGAAAGAAATTTCAC ((((((....)))))) are 44.3 °C and -29.4 kcal/mol.
For the sequence GGCAGCGAAAGCTTGGCC ((((((....)))..))), in data set [1], the Tm came out at 52.7 °C. For the same sequence, the folding enthalpy in data set [2] is -23.7 kcal/mol.
On to TCCATGAAAATGGA (((((....))))), for which, in data set [1], the Tm turned out to be 42.2 °C. Besides, the folding enthalpy in data set [2] was -17.1 kcal/mol.
The like results for GACGGCGAAAGCCTGTC ((((((....))).))) were, in that order, 58.6 °C and -15.6 kcal/mol.
Turning to GGCATGAAAATGCC (((((....))))), in data set [1], the Tm is 62.8 °C. For the same sequence, the folding enthalpy in data set [2] is -26 kcal/mol.
The like results for GGCCCTCGAAAGAGTGCC (((.(((....))).))) were, in that order, 53.3 °C and -44.1 kcal/mol.
On the same counts, the results for GCAGTTGAAAAACTGC ((((((....)))))) are 58.9 °C and -37.8 kcal/mol.
For the sequence GATCCGCAGGCGGATC ((((((....)))))), in data set [1], the Tm is 66.6 °C. Besides, the folding enthalpy in data set [2] is -28.3 kcal/mol.
On to GATCCAAGTCTGGATC ((((((....)))))), for which the Tm in data set [1] is 49 °C. Further, in data set [2], the folding enthalpy was -41.8 kcal/mol.
The like results for GCGGACGAAAGTCCACGC ((((((....)))..))) were, in that order, 58.9 °C and -15.2 kcal/mol.
The like results for GAAGGGGGAAACCCCTCC (.(((((....))))).) were, in that order, 36.5 °C and -13.1 kcal/mol.
On the same counts, the results for GTGAATCGAAAGATACAC (((.(((....))).))) are 46.9 °C and -27.9 kcal/mol.
Consider TTGCTGAAAAGCAA (((((....))))), for which, in data set [1], the Tm turned out to be 49.2 °C. The folding enthalpy in data set [2] is -16.2 kcal/mol.
Consider GGAAAGGGAAACCTTTTC (.(((((....))))).), for which, in data set [1], the Tm came out at 37.6 °C. Also, the folding enthalpy in data set [2] is -24.3 kcal/mol.
The like results for GTTCGCTCGAAAGAGAAC (((..(((....)))))) were, in that order, 37.5 °C and -19.8 kcal/mol.
Consider GGTTCCTCGAAAGAGACC (((..(((....)))))), for which the Tm in data set [1] is 25.8 °C. The folding enthalpy in data set [2] was -10.1 kcal/mol.
For the sequence GAGTACCGAAAGGTCCTC (((.(((....))).))), the Tm in data set [1] came to 45.3 °C. In addition, the folding enthalpy in data set [2] was -25.2 kcal/mol.
On the same counts, the results for GCATGGCGAAAGCCACGC ((.((((....)))).)) are 60.9 °C and -17.6 kcal/mol.
On the same counts, the results for GTAGTTCCGAAAGGATAC (((..(((....)))))) are 27.7 °C and -11.6 kcal/mol.
On the same counts, the results for GAGCTCGGAAACGGGTTC ((.(.((....)).).)) are 42.3 °C and -14.2 kcal/mol.
For GCGTCCGAAAGGAATCGC ((((((....)))..))), the Tm in data set [1] is 47.8 °C. Besides, the folding enthalpy in data set [2] was -22.6 kcal/mol.
